Measured values reported in ChEMBL document CHEMBL3774312, “5-Substituted 3-isopropyl-7-[4-(2-pyridyl)benzyl]amino-1(2)H-pyrazolo[4,3-d]pyrimidines with anti-proliferative activity as potent and selective inhibitors of cyclin-dependent kinases” (Eur J Med Chem, 2016).
The source made the active and inactive calls. The rule behind the calls is not given here.

How the values were obtained:
[1] = biological target: Cyclin-dependent kinase 2/cyclin E1 (Homo sapiens, UniProt P24941); test: Inhibition of CDK2/Cyclin E (unknown origin) expressed in sf9 cells using histone H1 as substrate in presence of [gamma33P]-ATP; assay type: cell-based
[2] = biological target: Cyclin-dependent kinase 5 (Homo sapiens, UniProt Q00535); test: Inhibition of CDK5 (unknown origin) using histone H1 as substrate in presence of [gamma33P]-ATP
Sequence of Cyclin-dependent kinase 5 (Q00535 whole entry): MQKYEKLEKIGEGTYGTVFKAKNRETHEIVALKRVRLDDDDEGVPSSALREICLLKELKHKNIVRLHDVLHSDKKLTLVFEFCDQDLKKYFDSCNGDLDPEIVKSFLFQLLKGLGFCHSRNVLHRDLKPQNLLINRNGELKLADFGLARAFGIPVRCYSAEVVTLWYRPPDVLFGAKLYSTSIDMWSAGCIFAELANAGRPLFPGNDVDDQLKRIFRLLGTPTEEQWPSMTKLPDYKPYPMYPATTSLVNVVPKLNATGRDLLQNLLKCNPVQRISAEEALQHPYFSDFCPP

K562 = test: Cytotoxicity against human K562 cells assessed as reduction in cell viability after 72 hrs by calcein AM staining based fluorescence assay; assay type: functional; details: K562, 72 h
Method in brief: (§1)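 Cells were grown in DMEM with 10% FBS, penicillin and streptomycin at 37 °C in 5% CO2. Three doses were tested in triplicate for 72 h.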

MCF7 [3] = test: Cytotoxicity against human MCF7 cells assessed as reduction in cell viability after 72 hrs by calcein AM staining based fluorescence assay; assay type: functional; details: for IC50: MCF7, 72 h; method in brief: as §1
[4] = Cytotoxicity against human G361 cells assessed as reduction in cell viability after 72 hrs by calcein AM staining based fluorescence assay; assay type: functional; details: G-361, 72 h; method in brief: as §1
[5] = (§2) Cytotoxicity against human HCT116 cells assessed as reduction in cell viability after 72 hrs by calcein AM staining based fluorescence assay; assay type: functional; details: HCT-116, 72 h
Method in brief: (§3)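 Cells were grown in DMEM with 10% FBS, penicillin and streptomycin at 37 °C in 5% CO2. Three doses were tested in triplicate for 72 h. Live cells were read by Calcein AM fluorescence at 485/538 nm.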

MCF7 [6] = test: Cell cycle arrest in BrdU pulse-labelled human MCF7 cells assessed as accumulation at late G2/M phase at 8 to 250 nM after 24 hrs by propidium iodide staining based flow cytometry; assay type: functional
HCT-116 = test: as §2; assay type: functional; method in brief: as §3
MCF7 [7] = test: Cell cycle arrest in BrdU pulse-labelled human MCF7 cells assessed as decrease in cells at S phase at 8 to 250 nM after 24 hrs by propidium iodide staining based flow cytometry; assay type: functional
MCF7 [8] = test: Cell cycle arrest in BrdU pulse-labelled human MCF7 cells assessed as accumulation at subG1 phase at 8 to 250 nM after 24 hrs by propidium iodide staining based flow cytometry; assay type: functional
MCF7 [9] = test: Cell cycle arrest in BrdU pulse-labelled human MCF7 cells assessed as accumulation at late S phase at 8 to 250 nM after 24 hrs by propidium iodide staining based flow cytometry; assay type: functional
MCF7 [10] = test: Cell cycle arrest in BrdU pulse-labelled human MCF7 cells assessed as accumulation at subG1 phase at 500 to 5000 nM after 24 hrs by propidium iodide staining based flow cytometry; assay type: functional
MCF7 [11] = test: Cell cycle arrest in BrdU pulse-labelled human MCF7 cells assessed as decrease in cells at S phase at 500 to 5000 nM after 24 hrs by propidium iodide staining based flow cytometry; assay type: functional
MCF7 [12] = test: Cell cycle arrest in BrdU pulse-labelled human MCF7 cells assessed as accumulation at late G2/M phase at 500 to 5000 nM after 24 hrs by propidium iodide staining based flow cytometry; assay type: functional
MCF7 [13] = test: Cell cycle arrest in BrdU pulse-labelled human MCF7 cells assessed as accumulation at late S phase at 500 to 5000 nM after 24 hrs by propidium iodide staining based flow cytometry; assay type: functional
MCF7 [14] = test: Cell cycle arrest in BrdU pulse-labelled human MCF7 cells assessed as accumulation at subG1 phase at 8 to […] after 24 hrs by propidium iodide staining based flow cytometry; assay type: functional
MCF7 [15] = test: Cell cycle arrest in BrdU pulse-labelled human MCF7 cells assessed as accumulation at late S phase at 8 to […] after 24 hrs by propidium iodide staining based flow cytometry; assay type: functional
MCF7 [16] = test: Cell cycle arrest in BrdU pulse-labelled human MCF7 cells assessed as accumulation at late G2/M phase at 8 to […] after 24 hrs by propidium iodide staining based flow cytometry; assay type: functional
MCF7 [17] = test: Cell cycle arrest in BrdU pulse-labelled human MCF7 cells assessed as decrease in cells at S phase at 8 to […] after 24 hrs by propidium iodide staining based flow cytometry; assay type: functional

IC50 [1] [nM] | IC50 [2] [nM] | Structure (SMILES) | IC50 (K562) [nM] | IC50 (MCF7 [3]) [nM] | IC50 [4] [nM] | IC50 [5] [nM] | also measured
18 | 8 | CC(C)c1n[nH]c2c(NCc3ccc(-c4ccccn4)cc3)nc(NCCN)nc12 | 63 | 62 | 230 | 227 | –
12 | 21 | CC(C)c1n[nH]c2c(NCc3ccc(-c4ccccn4)cc3)nc(NCC(O)CO)nc12 (stereo unspecified) | 47 | 59 | 72 | 87 | –
48 | – | CSc1nc(NCc2ccc(-c3ccccn3)cc2)c2[nH]nc(C(C)C)c2n1 | 778 | 819 | 1400 | 2800 | –
– | – | CC[C@H](CO)Nc1nc(NCc2ccc(-c3ccccn3)cc2)c2ncn(C(C)C)c2n1 | 175 | 160 | 503 | 350 | –
24 | 37 | CC(C)c1n[nH]c2c(NCc3ccc(-c4ccccn4)cc3)nc(N3CCCCC3CCO)nc12 (stereo unspecified) | 165 | 133 | 204 | 142 | –
51 | 17 | CC(C)c1n[nH]c2c(NCc3ccc(-c4ccccn4)cc3)nc(NCC(O)CN)nc12 (stereo unspecified) | 700 | 310 | 1020 | 781 | Activity (MCF7 [6]): Active; Activity (MCF7 [3]): Dose-dependent effect; Activity (HCT-116): Dose-dependent effect; Activity (MCF7 [7]): Active; Activity (MCF7 [8]): Active; Activity (MCF7 [9]): Active
197 | – | CC(C)c1n[nH]c2c(NCc3ccc(-c4ccccn4)cc3)ncnc12 | – | – | 875 | 1240 | Activity (MCF7 [3]): Dose-dependent effect; Activity (HCT-116): Dose-dependent effect; Activity (MCF7 [10]): Active; Activity (MCF7 [11]): Active; Activity (MCF7 [12]): Active; Activity (MCF7 [13]): Active
54 | – | CCC(CO)Nc1nc(NCc2ccc(-c3ccccn3)cc2)c2[nH]nc(C(C)C)c2n1 (stereo unspecified) | – | 53 | 67 | 110 | Activity (MCF7 [3]): Dose-dependent effect; Activity (HCT-116): Dose-dependent effect; Activity (MCF7 [14]): Active; Activity (MCF7 [15]): Active; Activity (MCF7 [16]): Active; Activity (MCF7 [17]): Active
31 | 49 | CC(C)c1n[nH]c2c(NCc3ccc(-c4ccccn4)cc3)nc(NCCO)nc12 | 38 | 51 | 39 | 27 | –
132 | – | CC(C)c1n[nH]c2c(NCc3ccc(-c4ccccn4)cc3)nc(N3CCN(CCO)CC3)nc12 | 145 | 195 | 181 | 350 | –
– | – | CC[C@H](CO)Nc1nc(NCc2ccccc2)c2ncn(C(C)C)c2n1 [SELICICLIB] | – | 12200 | – | 14400 | –
